Test results published in ChEMBL document CHEMBL5154634, “A Modular Synthetic Route Involving N-Aryl-2-nitrosoaniline Intermediates Leads to a New Series of 3-Substituted Halogenated Phenazine Antibacterial Agents” (J Med Chem, 2021).
In brackets after ≈: the same amount, converted by molar mass. Activity calls are given as the source filed them. The calls are words filed in the database; no cut-off is given here.

Assays:
Staphylococcus aureus [1] = test: Antibacterial activity against methicillin-resistant Staphylococcus aureus BAA-44 assessed as bacterial growth inhibition incubated for 16 hrs by broth microdilution susceptibility test; format: functional
In short: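 CLSI broth microdilution with 11 twofold dilutions (0.05–50 μM). Medium was LB for the staphylococci and BHI for VRE 700221. About 10^5 cells per well from a log-phase culture. […] DMSO vehicle up to 0.5% v/v. At least three independent experiments.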

Enterococcus faecalis = test: Antibacterial activity against Enterococcus faecalis OG1RF ATCC 47077 assessed as bacterial growth inhibition incubated for 16 hrs by broth microdilution susceptibility test; format: functional
[2] = system: Mycobacterium tuberculosis; test: Antibacterial activity against Mycobacterium tuberculosis CDC1551 assessed as bacterial growth inhibition incubated for 5 days by luminescence based analysis; format: functional; conditions: CDC1551, 120 h, time 5 day
In short: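 Bioluminescent Mtb-lux CDC1551 reporter grown in Middlebrook 7H9 with 0.05% Tween 80, 10% OADC and kanamycin to OD600 0.4–0.8, then diluted to OD600 0.02. Added to twofold drug dilutions (0.003–200 μM). Incubated 5 days at 37 °C, 5% CO2. Luminescence read against 1% DMSO and 10 μM rifampicin controls to give % growth inhibition. MIC taken from a modified Gompertz fit.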

HepG2 = test: Cytotoxicity against human HepG2 cells assessed as reduction in cell viability […] by Alamar blue assay; format: toxicity, cell-based
Staphylococcus aureus [3] = test: Antibiofilm activity against methicillin-resistant Staphylococcus aureus BAA-1707 biofilms assessed as biofilm eradication incubated for 24 hrs followed by incubation for 24 hrs in fresh medium by Calgary biofilm device assay; format: functional
In short: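 Calgary biofilm device. Mid-log culture diluted 1000-fold in TSB with 0.5% glucose; biofilms grown on pegs 24 h at 37 °C. Pegs washed and challenged with twofold compound dilutions for 24 h at 37 °C, then moved to fresh medium for 24 h. MBEC is the lowest concentration leaving wells non-turbid. At least three independent experiments.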

[4] = system: Staphylococcus epidermidis; test: Bactericidal activity against methicillin-resistant Staphylococcus epidermidis ATCC 35984 planktonic cells assessed as planktonic eradication incubated for 24 hrs followed by incubation for overnight in fresh medium by Calgary biofilm device assay; format: functional
In short: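 Calgary biofilm device. Biofilms grown 24 h at 37 °C in TSB with 0.5% glucose, then challenged 24 h with twofold compound dilutions. 20 μL of challenge medium transferred into fresh TSB with 0.5% glucose and incubated overnight at 37 °C. MBC is the concentration with no visible turbidity. At least three independent experiments.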

Erythrocyte = test: Hemolytic activity against human RBC at 200 uM measured after 1 hr; format: toxicity, cell-based
In short: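 2% hRBCs exposed to compound at 200 μM final, added from DMSO stock, for 1 h at 37 °C. Supernatant OD read at 405 nm. Hemolysis normalized between DMSO (0%) and Triton X (100%); three independent experiments.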

Staphylococcus aureus [5] = test: Induction of iron starvation in methicillin-resistant Staphylococcus aureus BAA-1707 biofilms assessed as upregulation of sfaA gene expression at 1 uM incubated for 4 hrs by RT-qPCR analysis; format: functional
In short: (§1)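 MRSA BAA-1707 grown in TSB with 0.5% glucose to OD600 ~0.8–1.0, then biofilms formed 20 h at 37 °C statically in gelatin-coated 24-well plates. Biofilms treated 4 h at 37 °C with compound (1 μM or 1/10 MBEC) or DMSO vehicle. RNA extracted; only RIN ≥7 samples used. One-step SYBR RT-qPCR; ΔCT normalised to ptaA. Three independent experiments.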

Staphylococcus aureus [6] = test: Induction of iron starvation in methicillin-resistant Staphylococcus aureus BAA-1707 biofilms assessed as upregulation of isdB gene expression at 1 uM incubated for 4 hrs by RT-qPCR analysis; format: functional; in short: as §1
[7] = Binding affinity to Fe2+ assessed as compound-Fe2+ complex formation by UV-vis spectroscopy
Staphylococcus aureus [8] = test: Antibacterial activity against methicillin-resistant Staphylococcus aureus clinical isolate 2 assessed as bacterial growth inhibition; format: functional
Staphylococcus aureus [9] = test: Antibacterial activity against methicillin-resistant Staphylococcus aureus 129 assessed as bacterial growth inhibition; format: functional
Staphylococcus aureus [10] = test: Antibiofilm activity against methicillin-resistant Staphylococcus aureus BAA-1707 biofilms assessed as biofilm killing at MBEC measured by CBD assay; format: functional

Cc1cccc2nc3c(O)c(Br)c(Cl)c(Br)c3nc12
MIC (Staphylococcus aureus [1]): 0.08 µM (≈ 0.0322 µg/mL) | MIC (Enterococcus faecalis): 0.2 µM (≈ 0.0805 µg/mL) | MIC [2]: 1.59 µM (≈ 0.64 µg/mL) | IC50 (HepG2): > 200 µM | MBEC (Staphylococcus aureus [3]): 1.56 µM | MBC [4]: 0.78 µM (≈ 0.314 µg/mL) | Activity (Erythrocyte): <= 1% | Activity (Staphylococcus aureus [5]): Active | Activity (Staphylococcus aureus [6]): Active | Activity [7]: Active | MIC (Staphylococcus aureus [8]): 0.06 µM (≈ 0.0241 µg/mL) | MIC (Staphylococcus aureus [9]): 0.06 µM (≈ 0.0241 µg/mL) | Activity (Staphylococcus aureus [10]): 99.9%
